Among the data in ChEMBL document CHEMBL3865813, “Neolignans from the Arils of Myristica fragrans as Potent Antagonists of CC Chemokine Receptor 3” (J Nat Prod, 2016) are inhibition and Activity values, retold here.

For data set [1], the target named is T1, C-C chemokine receptor type 3 (Homo sapiens) (UniProt P51677).
T1 sequence (whole entry): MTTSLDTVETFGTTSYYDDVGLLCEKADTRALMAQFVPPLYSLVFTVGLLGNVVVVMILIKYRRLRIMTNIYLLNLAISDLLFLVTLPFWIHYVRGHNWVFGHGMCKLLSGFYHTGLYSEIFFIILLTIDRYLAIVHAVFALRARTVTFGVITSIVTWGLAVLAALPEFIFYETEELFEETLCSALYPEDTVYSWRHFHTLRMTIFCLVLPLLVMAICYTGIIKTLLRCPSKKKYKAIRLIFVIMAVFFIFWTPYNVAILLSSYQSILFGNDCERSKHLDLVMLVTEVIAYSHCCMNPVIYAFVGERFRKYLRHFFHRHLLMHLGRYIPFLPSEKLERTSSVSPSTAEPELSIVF
As to the kind of experiment: Antagonist activity at human EGFP-fused CCR3 expressed in mouse L1.2 cells assessed as inhibition of CCL11-induced chemotaxis at 1 uM measured after 1.5 hrs by PicoGreen dsDNA reagent-based assay. The class given is cell-based. In short, it runs like this: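 Human CCR3 was stably expressed in mouse pre-B L1.2 cells by a retroviral pMX-IRES-EGFP vector, and EGFP+ cells were sorted. Test sample was at 1 μM (DMSO, 0.5% final) with 10 nM CCL11 in lower wells (phenol red-free RPMI/BSA). Cells at 8 × 10^6/mL crossed a 5 μm filter for 1.5 h at 37 °C. Migrated cells were lysed (0.1% Triton X-100) and quantified with PicoGreen. Three experiments, Dunnett's test vs control.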

For a further data set, the species on record is Mus musculus. Kind of data set: Cytotoxicity against mouse L1.2 cells at 1.5 uM. The class given is toxicity, cell-based. The following applies: l1.2, 1.5 µM.

Structures are written as SMILES. The source made the active and inactive calls. The rule behind the calls is not given here.

As for `C=CCc1cc(OC)c(O[C@H](C)Cc2ccc3c(c2)OCO3)c(OC)c1`, the inhibition result in data set [1] is “Active”.
Still for that read-out and setting: in the case of `C=CCc1cc(OC)c(O[C@H](C)[C@@H](O)c2ccc3c(c2)OCO3)c(OC)c1` it was “Active”; in that of `COc1cc([C@H]2Oc3c(OC)cc(/C=C/C=O)cc3[C@@H]2C)ccc1O`, “Active”; in that of `COc1cc([C@H]2O[C@@H](c3ccc(O)c(OC)c3)[C@@H](C)[C@@H]2C)ccc1O`, “Active”.
Same read-out and setting: in the case of `COc1cc([C@H]2O[C@@H](c3ccc(O)c(OC)c3)[C@H](C)[C@@H]2C)ccc1O` it was “Active”; in that of `C=CCc1cc(OC)c2c(c1)OCO2`, “Active”; in that of `C=CCc1cc(OC)c(O[C@@H](C)[C@H](OC(C)=O)c2ccc(OC)c(OC)c2)c(OC)c1`, “Active”.
Consider `C/C=C/c1cc(OC)c2c(c1)[C@@H](C)[C@H](c1ccc(O)c(OC)c1)O2`, for which the inhibition entry in data set [1] is “Active”.
Still for that read-out and setting: for `C/C=C/c1cc(OC)c2c(c1)[C@@H](C)[C@H](c1cc(OC)c(O)c(OC)c1)O2` the value was “Active”.
Regarding `C=CCc1cc(OC)c(O[C@H](C)[C@@H](O)c2cc(OC)c(O)c(OC)c2)c(OC)c1`, the Activity entry in the data set listed under Mus musculus was “Non-Toxic”. Besides, the inhibition result in data set [1] is “Active”.
